Assay results reported in ChEMBL document CHEMBL1135791, “Lysergamides of isomeric 2,4-dimethylazetidines map the binding orientation of the diethylamide moiety in the potent hallucinogenic agent N,N-diethyllysergamide (LSD)” (J Med Chem, 2002).
Values joined by “and” are separate entries in the source; they are usually repeats but may differ in a detail not shown here. Identical values can stand only once.

Experiments:
[1] = target: T1, 5-hydroxytryptamine receptor 1D (Homo sapiens, UniProt P28221); assay: Binding affinities against 5-hydroxytryptamine 1D receptor alpha
Summary of the method: (§1)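 Screening-panel competition binding. […] Each Ki was replicated 2–3 times and is reported as mean ± SEM from nonlinear fitting. Receptor source and radioligand are not given beyond an online protocol.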

Rattus norvegicus [2] = assay: Compound was evaluated for the percentage of rats selecting the drug lever (SDL) following a dose of 0.02 mg/kg and 0.049 uM/kg; type: functional
[3] = target: T2, 5-hydroxytryptamine receptor 6 (Homo sapiens, UniProt P50406); assay: Binding affinities against 5-hydroxytryptamine 6 receptor; summary of the method: as §1
[4] = target: T3, 5-hydroxytryptamine receptor 2B (Homo sapiens, UniProt P41595); assay: Binding affinities against 5-hydroxytryptamine 2B receptor; summary of the method: as §1
[5] = target: 5-hydroxytryptamine receptor 7 (Homo sapiens, UniProt P34969); assay: Binding affinities against 5-hydroxytryptamine 7 receptor
Rattus norvegicus [6] = assay: Compound was evaluated for the percentage of rats selecting the drug lever (SDL) following a dose of 0.04 mg/kg and 0.097 uM/kg; type: functional
[7] = target: T4, 5-hydroxytryptamine receptor 1A (Homo sapiens, UniProt P08908); assay: Binding affinity against 5-hydroxytryptamine 1A receptor using [3H]8-OH-DPAT as radioligand
T4 sequence (P08908 whole entry): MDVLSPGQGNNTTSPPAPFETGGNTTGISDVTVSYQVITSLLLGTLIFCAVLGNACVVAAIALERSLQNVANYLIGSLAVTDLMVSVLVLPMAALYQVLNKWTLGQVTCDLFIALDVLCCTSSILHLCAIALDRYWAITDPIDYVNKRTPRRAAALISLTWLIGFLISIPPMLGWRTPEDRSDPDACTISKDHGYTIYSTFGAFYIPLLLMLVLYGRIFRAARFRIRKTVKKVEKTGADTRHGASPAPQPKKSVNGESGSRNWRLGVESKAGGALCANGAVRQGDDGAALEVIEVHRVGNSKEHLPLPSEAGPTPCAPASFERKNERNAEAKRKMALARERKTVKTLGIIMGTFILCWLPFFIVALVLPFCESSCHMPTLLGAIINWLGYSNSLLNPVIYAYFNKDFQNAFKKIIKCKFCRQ
Summary of the method: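 Competition binding at human 5-HT1A stably expressed in CHO cells (maintained in MEM, 10% dialyzed FBS, hygromycin B; serum-free 5 h before harvest, pellets stored –80 °C). 0.80 nM [3H]8-OH-DPAT, buffer 50 mM Tris/0.5 mM EDTA/10 mM MgCl2 pH 7.4, 60 min at 25 °C, filtration.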

Rattus norvegicus [8] = assay: Compound was evaluated for the percentage of rats selecting the drug lever (SDL) following a dose of 0.16 mg/kg and 0.388 uM/kg; type: functional
Summary of the method: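 Test drug was given ip 30 min before sessions run under extinction, with ≥8 rats per dose. The first lever reaching 50 presses scored as selected. No completion within 5 min counted as disruption.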

Rattus norvegicus [9] = assay: Compound was evaluated for the percentage of rats disrupted following a dose of 0.02 mg/kg and 0.049 uM/kg; type: functional
Summary of the method: (§2)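 LSD-trained rats (0.08 mg/kg ip vs saline, two-lever, FR50) were given the test drug ip 30 min before extinction sessions, with ≥8 rats per dose. A session was scored as disrupted if 50 presses on one lever were not completed within 5 min. The value is the percentage of rats disrupted at each dose.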

Histamine H1 receptor [10] = target: T5, Histamine H1 receptor (Homo sapiens, UniProt P35367); assay: Binding affinity against Histamine H1 receptor; summary of the method: as §1
[11] = target: T6, 5-hydroxytryptamine receptor 5A (Homo sapiens, UniProt P47898); assay: Binding affinities against 5-hydroxytryptamine 5A receptor; summary of the method: as §1
D(2) dopamine receptor [12] = target: T7, D(2) dopamine receptor (Homo sapiens, UniProt P14416); assay: Binding affinity against Dopamine receptor D2; summary of the method: as §1
Rattus norvegicus [13] = assay: Compound was evaluated for effective dose measured in mg/kg following a dose of 0.04 mg/kg and 0.097 uM/kg (95%CI); type: functional
D(1A) dopamine receptor [14] = target: T8, D(1A) dopamine receptor (Mus musculus, UniProt Q61616); assay: Binding affinity against Dopamine receptor D1; summary of the method: as §1
[15] = target: 5-hydroxytryptamine receptor 1E (Homo sapiens, UniProt P28566); assay: Binding affinity towards 5-hydroxytryptamine 1E receptor; summary of the method: as §1
Rattus norvegicus [16] = assay: Compound was evaluated for effective dose measured in mg/kg following a dose of 0.08 mg/kg and 0.194 uM/kg (95%CI); range 0.030-0.075; type: functional
Rattus norvegicus [17] = assay: Percentage of rats disrupted after 0.02 mg/kg, 0.046 uM/kg dose; type: functional; summary of the method: as §2
Rattus norvegicus [18] = assay: Percentage of rats selecting drug lever (SDL) after 0.08 mg/kg, 0.186 uM/kg dose; type: functional
Rattus norvegicus [19] = assay: Effective dose as nmol/kg after 0.02 mg/kg, 0.046 uM/kg dose (95%CI); type: functional
[20] = target: T1, 5-hydroxytryptamine receptor 1D; assay: Binding affinity towards 5-hydroxytryptamine 1D receptor alpha using [3H]8-OH-DPAT as radioligand
Rattus norvegicus [21] = assay: Percentage of rats selecting the drug lever (SDL) after 0.02 mg/kg, 0.046 uM/kg dose; type: functional
Rattus norvegicus [22] = assay: Percentage of rats selecting drug lever (SDL) after 0.04 mg/kg, 0.093 uM/kg dose; type: functional
Rattus norvegicus [23] = assay: Effective dose in rats as nmol/kg after 0.04 mg/kg, 0.093 uM/kg dose (95%CI); type: functional
D(2) dopamine receptor [24] = target: T7, D(2) dopamine receptor; assay: Binding affinity towards Dopamine receptor D2
Rattus norvegicus [25] = assay: Percentage of rats selecting the drug lever (SDL) after 0.01 mg/kg, 0.023 uM/kg dose; type: functional
Rattus norvegicus [26] = assay: Percentage of rats disrupted after 0.01 mg/kg, 0.023 uM/kg dose; type: functional; summary of the method: as §2
D(1A) dopamine receptor [27] = target: T8, D(1A) dopamine receptor; assay: Binding affinities towards Dopamine receptor D1; summary of the method: as §1
D(4) dopamine receptor = target: T9, D(4) dopamine receptor (Homo sapiens, UniProt P21917); assay: Binding affinity towards Dopamine receptor D4
T9 sequence (P21917 whole entry): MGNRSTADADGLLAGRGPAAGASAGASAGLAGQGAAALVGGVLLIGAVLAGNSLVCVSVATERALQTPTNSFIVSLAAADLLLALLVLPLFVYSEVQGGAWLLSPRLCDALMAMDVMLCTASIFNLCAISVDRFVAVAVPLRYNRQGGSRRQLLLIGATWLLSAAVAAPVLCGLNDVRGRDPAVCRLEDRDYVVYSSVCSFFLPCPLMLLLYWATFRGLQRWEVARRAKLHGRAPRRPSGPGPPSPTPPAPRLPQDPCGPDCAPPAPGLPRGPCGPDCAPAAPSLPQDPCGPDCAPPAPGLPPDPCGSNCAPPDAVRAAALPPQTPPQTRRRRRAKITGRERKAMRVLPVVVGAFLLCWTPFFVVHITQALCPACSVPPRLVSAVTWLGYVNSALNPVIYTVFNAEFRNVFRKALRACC
Summary of the method: (§3)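 Screening-panel competition binding. Each Ki was replicated 2–3 times and is reported as mean ± SEM from nonlinear fitting. Receptor source and radioligand are not given beyond an online protocol.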

D(3) dopamine receptor = D(3) dopamine receptor (Homo sapiens, UniProt P35462); assay: Binding affinity towards Dopamine receptor D3
Rattus norvegicus [28] = assay: Percentage of rats disrupted after 0.04 mg/kg, 0.093 uM/kg dose; type: functional; summary of the method: as §2
D(1B) dopamine receptor = D(1B) dopamine receptor (Homo sapiens, UniProt P21918); assay: Binding affinity towards Dopamine receptor D5; summary of the method: as §3
Rattus norvegicus [29] = assay: Percentage of rats disrupted after 0.08 mg/kg, 0.186 uM/kg dose (95%CI); type: functional; summary of the method: as §2
Rattus norvegicus [30] = assay: Compound was evaluated for effective dose measured in nmol/kg following a dose of 0.04 mg/kg and 0.097 uM/kg (95%CI); type: functional
[31] = target: T1, 5-hydroxytryptamine receptor 1D; assay: Binding affinities towards 5-hydroxytryptamine 1D receptor alpha; summary of the method: as §1
[32] = target: T3, 5-hydroxytryptamine receptor 2B; assay: Binding affinities towards 5-hydroxytryptamine 2B receptor; summary of the method: as §1
[33] = target: T4, 5-hydroxytryptamine receptor 1A; assay: Binding affinity towards 5-hydroxytryptamine 1A receptor using [3H]8-OH-DPAT as radioligand
[34] = target: T6, 5-hydroxytryptamine receptor 5A; assay: Binding affinities towards 5-hydroxytryptamine 5A receptor
Rattus norvegicus [35] = assay: Compound was evaluated for effective dose measured in mg/kg following a dose of 0.04 mg/kg and 0.097 uM/kg (95%CI); range 0.027-0.11; type: functional
D(1A) dopamine receptor [36] = target: T8, D(1A) dopamine receptor; assay: Binding affinity towards Dopamine receptor D1; summary of the method: as §1
Histamine H1 receptor [37] = target: T5, Histamine H1 receptor; assay: Binding affinity towards Histamine H1 receptor; summary of the method: as §3
[38] = target: T2, 5-hydroxytryptamine receptor 6; assay: Binding affinities towards 5-hydroxytryptamine 6 receptor; summary of the method: as §3
Rattus norvegicus [39] = assay: Compound was evaluated for the percentage of rats selecting the drug lever (SDL) following a dose of 0.08 mg/kg and 0.194 uM/kg; type: functional
Rattus norvegicus [40] = assay: Compound was evaluated for effective dose measured in mg/kg following a dose of 0.04 mg/kg and 0.097 uM/kg (95%CI); range 0.007-0.016; type: functional
Rattus norvegicus [41] = assay: Compound was evaluated for the percentage of rats disrupted following a dose of 0.01 mg/kg and 0.025 uM/kg; type: functional; summary of the method: as §2
Rattus norvegicus [42] = assay: Compound was evaluated for the percentage of rats selecting the drug lever (SDL) following a dose of 0.01 mg/kg and 0.025 uM/kg; type: functional
Rattus norvegicus [43] = assay: Compound was evaluated for effective dose measured in mg/kg following a dose of 0.02 mg/kg and 0.049 uM/kg (95%CI); type: functional

T6 sequence (P47898 whole entry): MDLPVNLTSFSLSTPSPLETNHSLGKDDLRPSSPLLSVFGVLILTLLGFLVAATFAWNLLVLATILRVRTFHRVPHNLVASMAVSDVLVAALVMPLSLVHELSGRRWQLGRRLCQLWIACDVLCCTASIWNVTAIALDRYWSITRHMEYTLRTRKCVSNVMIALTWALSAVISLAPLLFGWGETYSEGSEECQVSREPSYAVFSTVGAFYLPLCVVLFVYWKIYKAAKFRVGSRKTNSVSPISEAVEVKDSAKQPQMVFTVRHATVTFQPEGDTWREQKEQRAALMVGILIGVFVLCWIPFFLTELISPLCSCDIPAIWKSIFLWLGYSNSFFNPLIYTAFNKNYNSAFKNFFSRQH
T7 sequence (P14416 whole entry): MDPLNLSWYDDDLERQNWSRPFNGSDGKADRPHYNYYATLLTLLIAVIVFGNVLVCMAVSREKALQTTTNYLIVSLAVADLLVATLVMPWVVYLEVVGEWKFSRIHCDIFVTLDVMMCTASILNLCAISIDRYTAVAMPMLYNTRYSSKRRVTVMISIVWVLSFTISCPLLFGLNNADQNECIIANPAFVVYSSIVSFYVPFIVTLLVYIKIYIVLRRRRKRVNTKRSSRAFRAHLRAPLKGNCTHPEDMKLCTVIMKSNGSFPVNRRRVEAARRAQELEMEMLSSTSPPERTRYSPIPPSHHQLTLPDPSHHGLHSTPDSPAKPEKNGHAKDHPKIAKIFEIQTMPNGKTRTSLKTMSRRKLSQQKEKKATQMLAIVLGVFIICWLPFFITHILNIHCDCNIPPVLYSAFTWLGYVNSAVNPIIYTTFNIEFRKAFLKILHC
T2 sequence (P50406 whole entry): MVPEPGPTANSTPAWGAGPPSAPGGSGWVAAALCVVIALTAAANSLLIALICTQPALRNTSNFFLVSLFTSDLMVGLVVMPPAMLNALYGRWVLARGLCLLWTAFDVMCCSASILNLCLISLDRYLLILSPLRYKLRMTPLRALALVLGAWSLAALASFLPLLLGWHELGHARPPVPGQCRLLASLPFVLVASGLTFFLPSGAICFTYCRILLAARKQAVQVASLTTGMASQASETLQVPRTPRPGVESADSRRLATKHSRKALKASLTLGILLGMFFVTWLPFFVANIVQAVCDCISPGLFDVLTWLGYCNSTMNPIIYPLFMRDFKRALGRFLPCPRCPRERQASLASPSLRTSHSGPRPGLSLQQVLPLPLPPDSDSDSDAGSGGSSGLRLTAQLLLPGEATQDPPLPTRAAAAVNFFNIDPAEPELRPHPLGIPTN
T1 sequence (P28221 whole entry): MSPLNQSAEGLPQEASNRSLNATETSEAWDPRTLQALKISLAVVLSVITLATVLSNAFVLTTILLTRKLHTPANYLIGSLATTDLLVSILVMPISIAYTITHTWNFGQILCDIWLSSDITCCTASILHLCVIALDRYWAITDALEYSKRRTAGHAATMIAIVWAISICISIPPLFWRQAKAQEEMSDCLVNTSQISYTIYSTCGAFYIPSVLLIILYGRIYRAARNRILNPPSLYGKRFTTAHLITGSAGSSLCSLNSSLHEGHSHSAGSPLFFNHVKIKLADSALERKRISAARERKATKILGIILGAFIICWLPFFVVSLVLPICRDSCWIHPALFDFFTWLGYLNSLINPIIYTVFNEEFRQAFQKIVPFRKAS
T5 sequence (P35367 whole entry): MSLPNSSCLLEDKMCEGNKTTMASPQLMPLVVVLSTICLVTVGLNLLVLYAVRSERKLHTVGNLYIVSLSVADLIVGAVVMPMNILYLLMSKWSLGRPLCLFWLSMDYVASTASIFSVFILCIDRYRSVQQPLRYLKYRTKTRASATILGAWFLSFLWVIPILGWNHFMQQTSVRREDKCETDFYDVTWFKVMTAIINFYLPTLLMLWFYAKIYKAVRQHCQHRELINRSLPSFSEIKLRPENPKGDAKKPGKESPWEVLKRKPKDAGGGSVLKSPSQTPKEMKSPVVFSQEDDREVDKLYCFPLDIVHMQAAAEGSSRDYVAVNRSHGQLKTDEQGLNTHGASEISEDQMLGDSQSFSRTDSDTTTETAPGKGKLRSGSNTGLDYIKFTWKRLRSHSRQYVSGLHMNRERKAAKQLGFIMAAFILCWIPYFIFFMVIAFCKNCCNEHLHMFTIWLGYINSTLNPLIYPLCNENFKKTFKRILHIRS
Chain of 5-hydroxytryptamine receptor 1E (P28566 whole entry): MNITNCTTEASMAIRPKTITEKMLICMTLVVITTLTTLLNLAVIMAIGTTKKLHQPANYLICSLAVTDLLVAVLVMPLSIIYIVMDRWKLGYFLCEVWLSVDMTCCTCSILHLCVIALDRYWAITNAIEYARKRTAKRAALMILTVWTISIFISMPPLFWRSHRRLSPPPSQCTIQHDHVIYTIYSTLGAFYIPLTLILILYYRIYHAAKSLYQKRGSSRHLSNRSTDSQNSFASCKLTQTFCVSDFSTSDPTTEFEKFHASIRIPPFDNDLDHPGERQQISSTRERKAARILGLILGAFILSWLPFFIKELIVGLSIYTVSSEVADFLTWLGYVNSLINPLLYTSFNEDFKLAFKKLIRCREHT
T8 sequence (Q61616 whole entry): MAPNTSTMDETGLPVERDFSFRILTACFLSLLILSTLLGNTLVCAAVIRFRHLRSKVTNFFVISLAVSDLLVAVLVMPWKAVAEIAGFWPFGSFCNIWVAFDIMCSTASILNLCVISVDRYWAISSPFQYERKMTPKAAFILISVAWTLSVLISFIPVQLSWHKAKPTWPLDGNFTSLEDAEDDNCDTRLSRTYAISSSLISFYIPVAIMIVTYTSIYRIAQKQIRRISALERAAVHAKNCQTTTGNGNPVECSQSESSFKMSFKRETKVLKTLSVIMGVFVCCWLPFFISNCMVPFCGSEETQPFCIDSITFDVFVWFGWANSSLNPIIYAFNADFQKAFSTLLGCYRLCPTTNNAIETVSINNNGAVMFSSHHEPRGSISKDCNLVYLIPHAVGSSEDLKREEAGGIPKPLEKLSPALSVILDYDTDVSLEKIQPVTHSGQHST
T3 sequence (P41595 whole entry): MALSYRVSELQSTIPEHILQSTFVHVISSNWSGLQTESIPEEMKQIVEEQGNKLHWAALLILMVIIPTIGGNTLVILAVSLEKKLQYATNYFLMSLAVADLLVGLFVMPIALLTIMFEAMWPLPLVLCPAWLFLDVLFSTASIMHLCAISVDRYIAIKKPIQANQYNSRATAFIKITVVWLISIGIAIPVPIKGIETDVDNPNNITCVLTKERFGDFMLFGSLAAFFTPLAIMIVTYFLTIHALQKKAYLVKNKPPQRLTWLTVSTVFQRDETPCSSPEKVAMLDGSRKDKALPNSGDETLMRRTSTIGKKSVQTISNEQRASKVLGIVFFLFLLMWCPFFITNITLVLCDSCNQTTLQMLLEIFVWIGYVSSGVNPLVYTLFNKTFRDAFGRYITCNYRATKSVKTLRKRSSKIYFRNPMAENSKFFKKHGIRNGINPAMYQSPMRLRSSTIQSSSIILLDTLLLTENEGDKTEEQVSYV
Chain of 5-hydroxytryptamine receptor 7 (P34969 whole entry): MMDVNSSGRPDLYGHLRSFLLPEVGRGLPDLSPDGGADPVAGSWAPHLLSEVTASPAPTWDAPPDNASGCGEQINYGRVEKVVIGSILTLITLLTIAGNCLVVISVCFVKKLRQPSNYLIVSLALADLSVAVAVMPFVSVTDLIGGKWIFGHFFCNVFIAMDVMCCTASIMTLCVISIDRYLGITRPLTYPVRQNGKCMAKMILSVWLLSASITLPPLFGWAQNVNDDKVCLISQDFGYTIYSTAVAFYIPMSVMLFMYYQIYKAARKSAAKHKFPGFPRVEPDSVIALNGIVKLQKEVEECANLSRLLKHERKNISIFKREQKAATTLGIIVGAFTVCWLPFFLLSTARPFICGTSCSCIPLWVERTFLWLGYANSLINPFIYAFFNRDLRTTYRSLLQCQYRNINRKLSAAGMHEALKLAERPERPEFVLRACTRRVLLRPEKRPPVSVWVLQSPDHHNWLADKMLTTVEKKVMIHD
Chain of D(1B) dopamine receptor (P21918 whole entry): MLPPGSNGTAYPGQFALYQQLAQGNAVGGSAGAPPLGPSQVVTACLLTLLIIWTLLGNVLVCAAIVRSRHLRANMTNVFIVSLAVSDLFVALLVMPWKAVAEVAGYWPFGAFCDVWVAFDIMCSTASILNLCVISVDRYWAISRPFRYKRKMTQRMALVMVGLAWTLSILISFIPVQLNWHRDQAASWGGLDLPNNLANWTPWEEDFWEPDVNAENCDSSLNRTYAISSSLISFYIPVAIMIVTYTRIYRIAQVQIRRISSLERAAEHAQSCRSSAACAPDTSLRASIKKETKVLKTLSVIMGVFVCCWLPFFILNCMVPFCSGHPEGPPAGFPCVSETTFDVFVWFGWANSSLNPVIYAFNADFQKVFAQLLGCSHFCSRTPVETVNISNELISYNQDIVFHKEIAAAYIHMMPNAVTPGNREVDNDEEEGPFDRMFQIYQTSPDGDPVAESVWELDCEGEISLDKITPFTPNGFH
Chain of D(3) dopamine receptor (P35462 whole entry): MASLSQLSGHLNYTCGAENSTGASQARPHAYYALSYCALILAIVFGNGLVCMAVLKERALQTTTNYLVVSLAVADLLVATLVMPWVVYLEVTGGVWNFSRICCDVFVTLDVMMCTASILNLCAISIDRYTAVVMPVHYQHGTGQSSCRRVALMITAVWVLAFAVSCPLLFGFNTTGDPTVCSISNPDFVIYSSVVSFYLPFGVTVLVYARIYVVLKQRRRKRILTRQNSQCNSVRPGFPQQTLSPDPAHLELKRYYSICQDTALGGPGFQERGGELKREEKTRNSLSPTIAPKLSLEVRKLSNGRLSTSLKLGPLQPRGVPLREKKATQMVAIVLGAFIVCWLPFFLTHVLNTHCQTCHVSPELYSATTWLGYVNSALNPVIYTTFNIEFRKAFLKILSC

## C[C@@H]1C[C@H](C)N1C(=O)[C@@H]1C=C2c3cccc4[nH]cc(c34)CC2N(C)C1 (some centres not stated)
[1]
  Ki: 3.7 nM
Rattus norvegicus [2]
  D: 0%
[3]
  Ki: 13 nM
[4]
  Ki: 44 nM
[5]
  Ki: 12 nM
Rattus norvegicus [6]
  D: 0%
  SDL: 33%
[7]
  Ki: 1.1 nM
Rattus norvegicus [8]
  ED50: 0.03 mg/kg
Rattus norvegicus [9]
  D: 12%
Histamine H1 receptor [10]
  Ki: 500 nM
[11]
  Ki: 16 nM
D(2) dopamine receptor [12]
  Ki: 60 nM
Rattus norvegicus [13]
  D: 20%
  SDL: 70%
D(1A) dopamine receptor [14]
  Ki: 230 nM
[15]
  Ki: 200 nM
Rattus norvegicus [16]
  ED50: 0.047 mg/kg

## CCN(CC)C(=O)[C@@H]1C=C2c3cccc4[nH]cc(c34)C[C@H]2N(C)C1 [LYSERGIDE]
Rattus norvegicus [17]
  D: 0%
Rattus norvegicus [18]
  SDL: 100%
Rattus norvegicus [19]
  ED50: 0.045 µmol/kg
[20]
  Ki: 3.9 nM
Rattus norvegicus [21]
  SDL: 58%
Rattus norvegicus [22]
  SDL: 75%
Rattus norvegicus [23]
  ED50: 0.032 µmol/kg
D(2) dopamine receptor [24]
  Ki: 120 nM
Rattus norvegicus [25]
  SDL: 17%
Rattus norvegicus [26]
  D: 0%
D(1A) dopamine receptor [27]
  Ki: 180 nM
D(4) dopamine receptor
  Ki: 56 nM
D(3) dopamine receptor
  Ki: 27 nM
Rattus norvegicus [28]
  D: 0%
D(1B) dopamine receptor
  Ki: 340 nM
Rattus norvegicus [29]
  D: 0%
[15]
  Ki: 93 nM

## C[C@@H]1C[C@@H](C)N1C(=O)[C@@H]1C=C2c3cccc4[nH]cc(c34)CC2N(C)C1 (some centres not stated)
Rattus norvegicus [30]
  ED50: 0.066 µmol/kg
Rattus norvegicus [2]
  D: 0%
[31]
  Ki: 2 nM
[32]
  Ki: 310 nM
[33]
  Ki: 6.8 nM
[34]
  Ki: 13 nM
Rattus norvegicus [35]
  SDL: 80%
D(1A) dopamine receptor [36]
  Ki: 340 nM
Histamine H1 receptor [37]
  Ki: 1400 nM
Rattus norvegicus [6]
  D: 10%
Rattus norvegicus [8]
  SDL: 40%
D(2) dopamine receptor [24]
  Ki: 330 nM
Rattus norvegicus [9]
  D: 0%
[38]
  Ki: 61 nM
Rattus norvegicus [13]
  D: 17%
  ED50: 0.055 mg/kg
[15]
  Ki: 140 nM
Rattus norvegicus [39]
  ED50: 0.027 mg/kg
Rattus norvegicus [39]; 0.08 mg/kg
  SDL: 25% and 56%

## C[C@H]1C[C@H](C)N1C(=O)[C@@H]1C=C2c3cccc4[nH]cc(c34)CC2N(C)C1 (some centres not stated)
Rattus norvegicus [2]
  D: 0%
[31]
  Ki: 2.4 nM
[32]
  Ki: 27 nM
[33]
  Ki: 0.45 nM
[34]
  Ki: 27 nM
Rattus norvegicus [40]
  SDL: 100%
D(1A) dopamine receptor [36]
  Ki: 290 nM
Histamine H1 receptor [37]
  Ki: 2500 nM
Rattus norvegicus [6]
  SDL: 67% and 90%
D(2) dopamine receptor [24]
  Ki: 110 nM
Rattus norvegicus [9]
  ED50: 0.025 µmol/kg
[38]
  Ki: 15 nM
Rattus norvegicus [41]
  D: 6%
Rattus norvegicus [42]
  D: 7%
Rattus norvegicus [43]
  D: 0%
  ED50: 0.01 mg/kg
[15]
  Ki: 280 nM
Rattus norvegicus [39]
  SDL: 50%
